From ChEMBL document CHEMBL5096226, “Structure-Activity Relationship Study of Momordica Saponin II Derivatives as Vaccine Adjuvants” (J Med Chem, 2022)
Calls of active or inactive are those of the source.

What was measured:
Format in all cases: functional, organism-based
[1] = tested on: Mus musculus; assay: Immuno-adjuvant activity in BALB/c mouse assessed as increase in anti-OVA IgG antibody in serum at 50 ug, sc administered on day 0, 14 and 28 and measured at 2, 4 and 6 weeks in presence of chicken egg ovalbumin by ELISA; details: dose 50.0 µg, time 2-6 weeks
Procedure, shortened: (§1)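 Female BALB/c mice (8–10 wk, six per group) immunized s.c. with OVA 20 μg ± adjuvant on days 0, 14, 28. Tail-vein serum taken before each dose and 2 wk after the last. ELISA on OVA-coated (0.1 μg/mL) plates in borate saline pH 8.2. Twofold serum dilutions in duplicate, overnight at 4 °C. HRP anti-mouse IgG/subclass applied 4 h, OPD substrate, read at 490 nm. Concentrations from reference-serum standard curves (4-parameter fit).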

[2] = tested on: Mus musculus; assay: Immuno-adjuvant activity in BALB/c mouse assessed as increase in ratio of TFH to TFR cells at 100 ug, sc administered on day 0, 14 and 28 and measured at week 6 post immunization by flow cytometry analysis; details: dose 100.0 µg, time 6.0 weeks
Procedure, shortened: (§2)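 Female BALB/c mice (8–10 wk, six per group), OVA 20 μg s.c. plus adjuvant on days 0, 14, 28; spleens collected week 6. Single-cell splenocyte suspensions stained and analysed by flow cytometry. TFH gated PD-1+Bcl6+Foxp3−CD4+CD3+, TFR PD-1+Bcl6+Foxp3+CD4+CD3+, dark zone GC B cells CXCR4hiCD86loFas+GL-7+CD19+. Steps at 4 °C. Mean ± SEM; unpaired t tests.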

[3] = tested on: Mus musculus; assay: Immuno-adjuvant activity in BALB/c mouse assessed as increase in IL-21 expressing CD4+ effector T cells in spleen at 100 ug, sc administered on day 0, 14 and 28 and measured at week 6 post immunization by flow cytometry analysis; details: T-cell, dose 100.0 µg, time 6.0 weeks
Procedure, shortened: (§3)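 Female BALB/c mice (8–10 wk, six per group) given OVA 20 μg s.c. with adjuvant on days 0, 14, 28; spleens taken at week 6. Splenocytes stained with viability dye, Fc-blocked, surface-stained 30 min. For intracellular cytokines, cells stimulated 5 h with leukocyte activation cocktail plus GolgiPlug, then fixed/permeabilized. IL-21 detected with IL-21R Fc chimera. All steps at 4 °C. Read as MFI, mean ± SEM.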

[4] = tested on: Splenocyte; assay: Immuno-adjuvant activity in BALB/c mouse Splenocyte assessed as increase in CD8+ T cells at 100 ug, sc administered on day 0, 14 and 28 and measured at week 6 post immunization by flow cytometry analysis; details: dose 100.0 µg, time 6.0 weeks; procedure, shortened: as §3
[5] = tested on: Mus musculus; assay: Immuno-adjuvant activity in BALB/c mouse assessed as increase in follicular helper T cells in spleen at 100 ug, sc administered on day 0, 14 and 28 and measured at week 6 post immunization by flow cytometry analysis; details: T-cell, dose 100.0 µg, time 6.0 weeks; procedure, shortened: as §2
[6] = tested on: Mus musculus; assay: Immuno-adjuvant activity in BALB/c mouse Splenocyte assessed as increase in CD4+ surface expression of PD-1 at 50 ug, sc administered on day 0, 14 and 28 and measured at week 6 post immunization by flow cytometry analysis; details: dose 50.0 µg, time 6.0 weeks; procedure, shortened: as §3
[7] = tested on: Mus musculus; assay: Immuno-adjuvant activity in BALB/c mouse assessed as increase in anti-OVA IgG1 antibody in serum at 100 ug, sc administered on day 0, 14 and 28 and measured at 4 weeks in presence of chicken egg ovalbumin by ELISA; details: dose 100.0 µg; procedure, shortened: as §1
[8] = tested on: Mus musculus; assay: Immuno-adjuvant activity in BALB/c mouse assessed as reduction in TFR cells in spleen at 100 ug, sc administered on day 0, 14 and 28 and measured at week 6 post immunization by flow cytometry analysis; details: dose 100.0 µg, time 6.0 weeks; procedure, shortened: as §2
[9] = tested on: Mus musculus; assay: Immuno-adjuvant activity in BALB/c mouse assessed as increase in dark zone B cells at 100 ug, sc administered on day 0, 14 and 28 and measured at week 6 post immunization by flow cytometry analysis; details: dose 100.0 µg, time 6.0 weeks; procedure, shortened: as §2
[10] = tested on: Splenocyte; assay: Immuno-adjuvant activity in BALB/c mouse Splenocyte assessed as increase in CD4+ T cells at 100 ug, sc administered on day 0, 14 and 28 and measured at week 6 post immunization by flow cytometry analysis; details: dose 100.0 µg, time 6.0 weeks; procedure, shortened: as §3
[11] = tested on: Mus musculus; assay: Immuno-adjuvant activity in BALB/c mouse assessed as increase in CD19+ B cells in spleen at 100 ug, sc administered on day 0, 14 and 28 and measured at week 6 post immunization by flow cytometry analysis; details: dose 100.0 µg, time 6.0 weeks; procedure, shortened: as §2
[12] = tested on: Mus musculus; assay: Immuno-adjuvant activity in BALB/c mouse assessed as increase in anti-OVA Ig2a antibody in serum at 100 ug, sc administered on day 0, 14 and 28 and measured at 4 and 6 weeks in presence of chicken egg ovalbumin by ELISA; details: dose 100.0 µg, time 4-6 weeks; procedure, shortened: as §1
[13] = tested on: Mus musculus; assay: Immuno-adjuvant activity in BALB/c mouse assessed as increase in IL-4 expressing CD4+ effector T cells in spleen at 100 ug, sc administered on day 0, 14 and 28 and measured at week 6 post immunization by flow cytometry analysis; details: T-cell, dose 100.0 µg, time 6.0 weeks; procedure, shortened: as §3
[14] = tested on: Mus musculus; assay: Immuno-adjuvant activity in BALB/c mouse assessed as increase in follicular helper T cells in spleen at 20 ug, sc administered on day 0, 14 and 28 and measured at week 6 post immunization by flow cytometry analysis; details: T-cell, dose 20.0 µg, time 6.0 weeks; procedure, shortened: as §2
[15] = tested on: Mus musculus; assay: Immuno-adjuvant activity in BALB/c mouse assessed as increase in anti-OVA Ig2a antibody in serum at 20 ug, sc administered on day 0, 14 and 28 and measured at 4 and 6 weeks in presence of chicken egg ovalbumin by ELISA; details: dose 20.0 µg, time 4-6 weeks; procedure, shortened: as §1
[16] = tested on: Mus musculus; assay: Immuno-adjuvant activity in BALB/c mouse Splenocyte assessed as increase in CD4+ T cells at 20 ug, sc administered on day 0, 14 and 28 and measured at week 6 post immunization by flow cytometry analysis; details: dose 20.0 µg, time 6.0 weeks; procedure, shortened: as §3
[17] = tested on: Mus musculus; assay: Immuno-adjuvant activity in BALB/c mouse Splenocyte assessed as increase in CD8+ T cells at 20 ug, sc administered on day 0, 14 and 28 and measured at week 6 post immunization by flow cytometry analysis; details: dose 20.0 µg, time 6.0 weeks; procedure, shortened: as §3
[18] = tested on: Mus musculus; assay: Immuno-adjuvant activity in BALB/c mouse assessed as increase in anti-OVA IgG2a antibody in serum at 20 ug, sc administered on day 0, 14 and 28 and measured at 2 weeks in presence of chicken egg ovalbumin by ELISA; details: dose 20.0 µg; procedure, shortened: as §1
[19] = tested on: Mus musculus; assay: Immuno-adjuvant activity in BALB/c mouse assessed as reduction in TFR cells in spleen at 20 ug, sc administered on day 0, 14 and 28 and measured at week 6 post immunization by flow cytometry analysis; details: dose 20.0 µg, time 6.0 weeks; procedure, shortened: as §2
[20] = tested on: Mus musculus; assay: Immuno-adjuvant activity in BALB/c mouse assessed as increase in IL-21 expressing CD4+ effector T cells in spleen at 20 ug, sc administered on day 0, 14 and 28 and measured at week 6 post immunization by flow cytometry analysis; details: T-cell, dose 20.0 µg, time 6.0 weeks; procedure, shortened: as §3
[21] = tested on: Mus musculus; assay: Immuno-adjuvant activity in BALB/c mouse assessed as increase in IL-4 expressing CD4+ effector T cells in spleen at 20 ug, sc administered on day 0, 14 and 28 and measured at week 6 post immunization by flow cytometry analysis; details: T-cell, dose 20.0 µg, time 6.0 weeks; procedure, shortened: as §3
[22] = tested on: Mus musculus; assay: Immuno-adjuvant activity in BALB/c mouse assessed as increase in ratio of TFH to TFR cells at 20 ug, sc administered on day 0, 14 and 28 and measured at week 6 post immunization by flow cytometry analysis; details: dose 20.0 µg, time 6.0 weeks; procedure, shortened: as §2
[23] = tested on: Mus musculus; assay: Immuno-adjuvant activity in BALB/c mouse assessed as increase in anti-OVA IgG antibody in serum at 20 ug, sc administered on day 0, 14 and 28 and measured at 2, 4 and 6 weeks in presence of chicken egg ovalbumin by ELISA; details: dose 20.0 µg, time 2-6 weeks; procedure, shortened: as §1
[24] = tested on: Mus musculus; assay: Immuno-adjuvant activity in BALB/c mouse assessed as increase in CD19+ B cells in spleen at 20 ug, sc administered on day 0, 14 and 28 and measured at week 6 post immunization by flow cytometry analysis; details: dose 20.0 µg, time 6.0 weeks; procedure, shortened: as §2
[25] = tested on: Mus musculus; assay: Immuno-adjuvant activity in BALB/c mouse assessed as increase in dark zone B cells at 20 ug, sc administered on day 0, 14 and 28 and measured at week 6 post immunization by flow cytometry analysis; details: dose 20.0 µg, time 6.0 weeks; procedure, shortened: as §2

Measured: Activity

C[C@@H]1O[C@@H](O[C@H]2[C@H](O)[C@@H](C(=O)NCCCCCCCCCCC(=O)OCc3ccccc3)O[C@@H](O[C@H]3CC[C@]4(C)[C@H]5CC=C6[C@@H]7CC(C)(C)CC[C@]7(C(=O)O[C@@H]7O[C@H](C)[C@H](O)[C@H](O)[C@H]7O[C@@H]7O[C@@H](C)[C@H](O[C@@H]8OC[C@@H](O)[C@H](O)[C@H]8O)[C@@H](O[C@@H]8O[C@H](CO)[C@@H](O)[C@H](O[C@@H]9OC[C@@H](O)[C@H](O)[C@H]9O)[C@H]8O)[C@H]7O)[C@H](O)C[C@@]6(C)[C@]5(C)CC[C@H]4[C@]3(C)C=O)[C@@H]2O[C@@H]2O[C@H](CO)[C@H](O)[C@H](O)[C@H]2O)[C@H](O)[C@H](O)[C@H]1O
active: [1] | [2] | [3] | [4] | [5] | [6] | [7] | [8] | [9] | [10] | [11] | [12] | [13]

CC[C@H](C)[C@H](C[C@H](O)CC(=O)O[C@@H]1[C@H](O)[C@@H](O[C@@H]2O[C@@H](C)[C@H](O[C@@H]3OC[C@@H](O)[C@H](O[C@@H]4OC[C@](O)(CO)[C@H]4O)[C@H]3O)[C@@H](O)[C@H]2O)[C@H](OC(=O)[C@]23CCC(C)(C)C[C@H]2C2=CC[C@@H]4[C@@]5(C)CC[C@H](O[C@@H]6O[C@H](C(=O)O)[C@@H](O)[C@H](O[C@@H]7OC[C@@H](O)[C@H](O)[C@H]7O)[C@H]6O[C@@H]6O[C@H](CO)[C@H](O)[C@H](O)[C@H]6O)[C@@](C)(C=O)[C@@H]5CC[C@@]4(C)[C@]2(C)C[C@H]3O)O[C@@H]1C)OC(=O)C[C@@H](O)C[C@H](O[C@@H]1O[C@@H](CO)[C@H](O)[C@H]1O)[C@@H](C)CC
active: [14] | [15] | [16] | [17] | [18] | [19] | [20] | [21] | [22] | [23] | [24] | [25]
